Experimental data: ChEMBL document CHEMBL1799915, “Antitubercular chromones and flavonoids from Pisonia aculeata” (2011)
≈ marks a conversion by molar mass, not a printed value.

system: Mycobacterium tuberculosis; test: Antitubercular activity against Mycobacterium tuberculosis H37Rv after 2 weeks by agar plate assay; format: functional; details: 336 h
Procedure, shortened: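 Inoculum from colonies suspended in 7H9 broth, adjusted to McFarland no. 1, then diluted; 33 μL spotted per quadrant. Incubated 35 °C, 10% CO2. MIC = lowest concentration giving complete growth inhibition, read by eye.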

Row | Compound | MIC
1 | COc1c(O)cc2occc(=O)c2c1O [PISONIN C] | 80 µg/mL (≈ 384 µM)
2 | COc1cc(O)c2c(=O)cc(C)oc2c1 [EUGENIN] | 103 µg/mL (≈ 500 µM)
3 | Cc1c(O)c(C)c2occc(=O)c2c1O [LEPTORUMOL] | 82.9 µg/mL (≈ 402 µM)
4 | Cc1cc(=O)c2c(O)cc(O)cc2o1 [NOREUGENIN] | 110 µg/mL (≈ 572 µM)
5 | Cc1c(O)cc(O)c2c1O[C@H](c1ccccc1O)CC2=O [PISONIVANONE] | 12.5 µg/mL (≈ 43.7 µM)
6 | COc1cc(/C=C/C(=O)NC[C@H](O)c2ccc(O)cc2)ccc1O | 50 µg/mL (≈ 152 µM)
7 | CC[C@@H](CO)NCCN[C@@H](CC)CO [ETHAMBUTOL] | 6.25 µg/mL (≈ 30.6 µM)
8 | COc1c(O)cc2c(c1O)C(=O)C[C@@H](c1ccccc1)O2 [DIHYDROOROXYLIN A] | 50 µg/mL (≈ 175 µM)
9 | Cc1c(O)c(C)c2c(c1O)C(=O)C[C@@H](c1ccccc1O)O2 | 20 µg/mL (≈ 66.6 µM)
10 | O=c1ccoc2cc3c(c(O)c12)OCO3 [PISONIN D] | ≥ 236 µg/mL
11 | COc1c(O)c(C)c2occ(-c3ccccc3O)c(=O)c2c1O [PISONIANONE] | ≥ 175 µg/mL
12 | COc1cc2occc(=O)c2c(O)c1OC [PISONIN A] | ≥ 100 µg/mL
13 | Cc1cc(=O)c2c(O)c3c(cc2o1)OCO3 [PISONIN E] | ≥ 190 µg/mL
14 | COc1c(O)cc2oc(C)cc(=O)c2c1O [PISONIN B] | 25 µg/mL (≈ 113 µM)
